High-throughput results (PubChem BioAssay)
TLR9-MyD88 block: blocks human TLR9 binding to MyD88. CHO BLA complementation TLR9-MyD88, CCF4 FRET ratio. inhibition, % at 4.98 µM. 340,000 compounds, 0.21% hits. AID 504734;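 active = inhibition above the mean over all tested compounds plus 3 SD, cut at about 21% in these data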
Target sequence (Q99836 whole entry, looked up): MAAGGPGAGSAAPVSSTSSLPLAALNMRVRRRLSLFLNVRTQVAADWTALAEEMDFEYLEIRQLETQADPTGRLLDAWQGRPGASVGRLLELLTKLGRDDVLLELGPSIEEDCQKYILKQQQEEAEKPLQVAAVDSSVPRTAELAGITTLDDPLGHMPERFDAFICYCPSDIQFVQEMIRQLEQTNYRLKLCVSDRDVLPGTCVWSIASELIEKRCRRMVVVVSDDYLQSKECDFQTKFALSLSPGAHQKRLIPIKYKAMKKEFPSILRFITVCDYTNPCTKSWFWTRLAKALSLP
Target sequence (Q9NR96 whole entry, looked up): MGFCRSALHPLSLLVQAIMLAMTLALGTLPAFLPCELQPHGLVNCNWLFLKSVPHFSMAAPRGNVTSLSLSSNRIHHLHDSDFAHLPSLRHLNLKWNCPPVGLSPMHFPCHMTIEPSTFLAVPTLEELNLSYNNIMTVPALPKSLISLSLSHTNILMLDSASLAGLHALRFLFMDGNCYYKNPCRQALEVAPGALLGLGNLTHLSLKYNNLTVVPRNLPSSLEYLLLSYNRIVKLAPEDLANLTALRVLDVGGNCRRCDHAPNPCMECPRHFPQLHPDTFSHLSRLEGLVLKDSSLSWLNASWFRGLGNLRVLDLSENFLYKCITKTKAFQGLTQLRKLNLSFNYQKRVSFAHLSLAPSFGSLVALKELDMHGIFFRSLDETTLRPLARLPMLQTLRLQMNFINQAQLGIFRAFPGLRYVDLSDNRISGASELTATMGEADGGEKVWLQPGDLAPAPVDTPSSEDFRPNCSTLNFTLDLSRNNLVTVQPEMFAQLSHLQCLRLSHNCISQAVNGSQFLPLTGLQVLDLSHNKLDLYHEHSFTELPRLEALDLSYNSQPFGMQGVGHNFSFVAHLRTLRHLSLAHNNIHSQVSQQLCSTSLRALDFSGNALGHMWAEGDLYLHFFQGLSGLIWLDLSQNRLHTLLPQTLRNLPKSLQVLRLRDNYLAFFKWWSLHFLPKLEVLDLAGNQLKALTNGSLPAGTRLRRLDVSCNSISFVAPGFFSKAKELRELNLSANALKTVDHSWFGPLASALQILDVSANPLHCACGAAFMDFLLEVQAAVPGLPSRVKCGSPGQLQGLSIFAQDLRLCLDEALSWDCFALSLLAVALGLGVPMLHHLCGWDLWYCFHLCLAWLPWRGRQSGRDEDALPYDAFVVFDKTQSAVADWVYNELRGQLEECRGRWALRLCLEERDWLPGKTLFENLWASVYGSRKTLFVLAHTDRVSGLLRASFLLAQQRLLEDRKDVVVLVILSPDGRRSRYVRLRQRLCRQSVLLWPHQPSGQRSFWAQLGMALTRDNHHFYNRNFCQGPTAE
UPR CHOP act: apoptotic UPR (CHOP) activation | 330,000 compounds, 0.34% hits | CHO-CHOP luciferase reporter, luminescence; percent of tunicamycin response over DMSO baseline | activation, % at 10 µM;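 active = at 10 µM dose, activation of 40% or more, normalized to positive control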
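measured by = luciferase luminescence | assay system = CHO-CHOP cells, stable luciferase reporter of PERK-eIF2a-CHOP signalling | amount = 500 reporter cells seeded per well | timing = 6 h compound exposure at 37 °C after overnight seeding | controls = positive tunicamycin 10 µg/mL, negative DMSO alone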
CHOP inh: inhibitors of CHOP induction in ER stress response | CHO-K1 CHOP-promoter luciferase, tunicamycin-induced, 15-18 h | inhibition, % at 10 µM | 220,000 compounds, 3.8% hits;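 active = compounds that reduced the stress-induced luciferase reporter signal by more than about 70% of percent inhibition, limit read from the data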
TLR4 MyD88 comp: TLR4-MyD88 interaction inhibition in cells. O00206+Q99836. AID 861. inhibition, % at 8.4 µM. HeLa CL3-4 TLR4/MyD88 BLA complementation, FRET ratio. 200,000 compounds, 0.18% hits; in the data active = inhibition above about 25%
UPR XBP1 act: activators of adaptive arm of unfolded protein response (XBP1); CHO-XBP1 luciferase reporter, IRE1-XBP1 UPR activation, luminescence; percent of tunicamycin response, DMSO as zero; activation, % at 20 µM; 330,000 compounds, 0.33% hits;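 active = versus positive control, 20 µM dose yields 30% or more activation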
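assay system = CHO-XBP1 luciferase reporter cells | amount = 1000 cells/well | buffer or medium = F12 plus 10% FBS | compound dosing = single point, 20 µM final compound, 1% DMSO | incubation = 16-18 h cell attachment at 37 °C, then 6 h compound exposure | detection = Steady-Glo luminescence read | controls = tunicamycin 10 µg/mL and vehicle-only wells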
NOD2 RIPK2 PPI: inhibitors of human NOD2-RIPK2 interaction. 360,000 compounds, 0.38% hits. AID 624267. O43353. inhibition, % at 4.98 µM. CHO BLA complementation NOD2-RIPK2, CCF4 ratio; in the data active = inhibition above about 21%
TLR9-MyD88 cf: TLR9-MyD88 interaction inhibition, confirmation | shares compounds with TLR9-MyD88 block | CHO TLR9/MyD88 BLA complementation, CCF4 FRET ratio | inhibition, % at 4.98 µM | 680 compounds, 51% hits;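 active = mean inhibition across three repeats above about 21% taken from the earlier screen, limit read from the data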;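 also: blue over green emission ratio reports constitutive TLR9 MyD88 association via BLA complementation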
BLA nonselective: beta-lactamase reporter inhibition, counter-screen artifact; 680 compounds, 7% hits; CHO-BLA cells, CCF4 FRET ratio, BLA reporter; inhibition, % at 4.98 µM; AID 540251; shares compounds with TLR9-MyD88 block;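 active = mean inhibition above a 50% cutoff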;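 also: counterscreen of TLR9-MyD88 hits on CMV-driven BLA in CHO-K1 cells; higher means less blue over green ratio so more BLA blockade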
TLR9 CHO tox: counter-screen for TLR9-MyD88 inhibitors: cytotoxicity in CHO cells | 680 compounds, 39% hits | shares compounds with TLR9-MyD88 block | AID 588336 | inhibition, % at 4.98 µM | luminescence; in the data active = inhibition above about 11%
Each line names hits and unclear results; the compound was inactive in the other large screens (follow-up assays come after a bar, where shown). This is one part of a sample in which hits are shown more often than they occur.

CC(=O)Oc1ccc(N2C(=O)c3cccc4c([N+](=O)[O-])ccc(c34)C2=O)cc1	TLR9-MyD88 block 23 (no result: CHOP inh, TLR4 MyD88 comp) | TLR9-MyD88 cf 32 | BLA nonselective inactive | TLR9 CHO tox 85
CN(C)c1ccc(NC2=C(Cl)C(=O)c3ccccc3C2=O)cc1	TLR9-MyD88 block 25, CHOP inh 95 | TLR9-MyD88 cf 23 | BLA nonselective inactive | TLR9 CHO tox 19
COc1ccc(OCc2nnc(SCC(=O)Nc3ccc(C)cc3)o2)cc1	none (no result: CHOP inh, TLR4 MyD88 comp)
O=C(COC(=O)CCc1ccccc1)NNC(=O)c1ccccc1	none (no result: CHOP inh, TLR4 MyD88 comp)
CCn1c(/C=C/c2cc[n+](C)cc2)nc2ccccc21	TLR9-MyD88 block 24 (no result: CHOP inh, TLR4 MyD88 comp) | TLR9-MyD88 cf inactive | BLA nonselective inactive | TLR9 CHO tox inactive
O=c1[nH]c2ccc(Cl)cc2c(-c2ccccc2)c1SC(=S)N1CCCCC1	none
COc1ccc(N2C(=O)CC(c3ccccc3)C2=O)cc1 (centres undefined)	none (no result: TLR4 MyD88 comp)
O=C(C1=NN(c2ccccc2)C2C(=O)N(c3ccc(Cl)cc3)C(=O)C12)c1ccccc1 (centres undefined)	TLR9-MyD88 block 30 (no result: UPR CHOP act, UPR XBP1 act) | TLR9-MyD88 cf 25 | BLA nonselective inactive | TLR9 CHO tox inactive
Cc1c(O)ccc2c(CN3CCN(CCO)CC3)cc(=O)oc12	TLR9-MyD88 block 27 | TLR9-MyD88 cf inactive | BLA nonselective inactive | TLR9 CHO tox inactive
COc1cc(OC)cc(C2=Cc3ccccc3C(CC(=O)c3ccco3)N2c2ccc(-c3cccnc3)cc2)c1 (centres undefined)	none (no result: TLR9-MyD88 block, UPR CHOP act, CHOP inh, TLR4 MyD88 comp, UPR XBP1 act)
Cn1c(=O)c2c(SC3CCCC3)nc(CC(C)(C)C)nc2n(C)c1=O	none (no result: TLR9-MyD88 block, UPR CHOP act, CHOP inh, UPR XBP1 act, NOD2 RIPK2 PPI)
Cc1[nH]n(-c2ccccc2)c(=O)c1C=NCC1CCCO1 (centres undefined)	TLR9-MyD88 block 26 | TLR9-MyD88 cf inactive | BLA nonselective inactive | TLR9 CHO tox inactive
COc1ccc(OCC(O)CNC(=O)/C=C/c2cccc([N+](=O)[O-])c2)cc1 (centres undefined)	TLR9-MyD88 block 23 | TLR9-MyD88 cf inactive | BLA nonselective inactive | TLR9 CHO tox inactive
COC(=O)c1ccc(Cn2c(O)c(N=O)c3ccccc32)o1	TLR9-MyD88 block 26 | TLR9-MyD88 cf inactive | BLA nonselective inactive | TLR9 CHO tox inactive
COc1ccc(/C=C(\C#N)C(=O)NCCc2ccccc2)cc1OCc1ccccc1	none
O=C1NC[C@@H](CCCCN2C[C@H](Cc3ccccc3)N(CCc3ccccc3)C(=O)C2=O)N(CCc2ccccc2)C1=O	none (no result: TLR9-MyD88 block, UPR CHOP act, CHOP inh, TLR4 MyD88 comp, UPR XBP1 act)
O=S(=O)(c1ccsc1)N1CC=C(c2ccccc2)CC1	none (no result: CHOP inh, TLR4 MyD88 comp)
CC(=N/O)/C(C)=N\NC(=O)c1ccccn1	TLR9-MyD88 block 53 | TLR9-MyD88 cf inactive | BLA nonselective inactive | TLR9 CHO tox inactive
COc1cccc(C(C)(O)c2nc(-c3ccc4ccccc4c3)cs2)c1 (centres undefined)	none (no result: TLR9-MyD88 block, UPR CHOP act, CHOP inh, TLR4 MyD88 comp, UPR XBP1 act)
CCOC(=O)CNc1c(-c2ccc(F)cc2)nc2cnccn12	TLR9-MyD88 block 24 (no result: CHOP inh) | TLR9-MyD88 cf inactive | BLA nonselective inactive | TLR9 CHO tox inactive
CCS(=O)(=O)N1Cc2ccccc2CC1C(=O)Nc1nnc(SCc2ccc(F)cc2)s1 (centres undefined)	none
CN1CCN(C(=O)CCn2c(=S)[nH]c3ccccc3c2=O)CC1	none (no result: UPR CHOP act, CHOP inh, TLR4 MyD88 comp, UPR XBP1 act)
Cc1cc2nc3c(=O)n(C4CCCCC4)c(=O)[nH]c3nc2cc1N	TLR9-MyD88 block 28 (no result: UPR CHOP act, UPR XBP1 act) | TLR9-MyD88 cf inactive | BLA nonselective inactive | TLR9 CHO tox inactive
O=C(CCc1nnc(CCC2CCCCC2)o1)NCCc1cccnc1	none
Cc1cccc(OCC(=O)Nc2cccc3nsnc23)c1	none
CCOC(=O)/C=C/C(=O)OCC(=O)Nc1ccc(Cl)cn1	none
Cc1cccc(N2C(=O)/C(=C\c3ccc(OC(F)F)cc3)c3ccccc3C2=O)c1	TLR9-MyD88 block 50 | TLR9-MyD88 cf 45 | BLA nonselective inactive | TLR9 CHO tox inactive
CC(C)(O)C(=O)NNC(=S)Nc1cccc(C(F)(F)F)c1	none
CCOC(=O)[C@H]1[C@H]2COc3ccc(C)cc3[C@@H]2N2C(=O)CN(Cc3ccco3)C(=O)[C@@]12C	TLR9-MyD88 block 22 (no result: CHOP inh, TLR4 MyD88 comp) | TLR9-MyD88 cf inactive | BLA nonselective inactive | TLR9 CHO tox inactive
COc1ccc(C2=CC(c3ccco3)n3ncnc3N2)cc1 (centres undefined)	TLR9-MyD88 block 28, NOD2 RIPK2 PPI 21 | TLR9-MyD88 cf inactive | BLA nonselective inactive | TLR9 CHO tox inactive
CCOC(=O)C1(C)NC(c2ccco2)C2C(=O)N(C)C(=O)C21 (centres undefined)	none
COc1cccc(C(C(=O)NCc2ccccc2)N2CCN(c3cccc(C)c3C)CC2)c1OC (centres undefined)	none (no result: TLR9-MyD88 block, UPR CHOP act, CHOP inh, TLR4 MyD88 comp, UPR XBP1 act)
NNC(=O)c1oc2nc(-c3cccs3)cc(-c3ccco3)c2c1N	TLR9-MyD88 block 22 (no result: CHOP inh, TLR4 MyD88 comp) | TLR9-MyD88 cf inactive | BLA nonselective inactive | TLR9 CHO tox inactive
O=C(NCc1ccco1)c1ccc(Cn2c(=O)c3ccccc3n(Cc3cccc(Cl)c3)c2=O)cc1	none
CC(C)(C)c1cc(NC(=O)c2c(F)cccc2Cl)n(-c2ccccc2)n1	TLR9-MyD88 block 23 (no result: CHOP inh, TLR4 MyD88 comp) | TLR9-MyD88 cf inactive | BLA nonselective inactive | TLR9 CHO tox inactive
COc1cccc(C2C=C(c3ccc(Br)s3)Nc3ncnn32)c1OC (centres undefined)	TLR9-MyD88 block 27, NOD2 RIPK2 PPI 31 | TLR9-MyD88 cf inactive | BLA nonselective inactive | TLR9 CHO tox inactive
O=Nc1c(O)n(Cc2cccc(C(F)(F)F)c2)c2ccccc12	TLR9-MyD88 block 33 | TLR9-MyD88 cf inactive | BLA nonselective inactive | TLR9 CHO tox inactive
O=C(CSc1nc(O)cc(=O)n1-c1ccccc1)NCc1ccccc1	TLR9-MyD88 block 21 | TLR9-MyD88 cf inactive | BLA nonselective inactive | TLR9 CHO tox inactive
O=c1[nH]c(=S)[nH]c2c1C(c1ccc(F)cc1)OC(CCC(F)(F)F)C2 (centres undefined)	none (no result: TLR9-MyD88 block, UPR CHOP act, CHOP inh, TLR4 MyD88 comp, UPR XBP1 act)
Cc1ccc(S(=O)(=O)c2ccc([N+](=O)[O-])o2)cc1	TLR9-MyD88 block 44, NOD2 RIPK2 PPI 93 (no result: UPR CHOP act, CHOP inh, TLR4 MyD88 comp, UPR XBP1 act) | TLR9-MyD88 cf 51 | BLA nonselective inactive | TLR9 CHO tox 99
O=C1Cc2ccccc2C(=O)N1c1ccccc1	TLR9-MyD88 block 31 (no result: CHOP inh, TLR4 MyD88 comp) | TLR9-MyD88 cf 42 | BLA nonselective inactive | TLR9 CHO tox inactive
O=C(O)c1ccc(C2NCC(c3ccccc3Cl)c3c2[nH]c2ccccc32)cc1 (centres undefined)	none
